Published values pooled from the literature.
Target: Serine/threonine-protein kinase 33 (STK33, Homo sapiens, UniProt Q9BYT3)

Nc1ccc2ncnc(NCCc3ccc(Oc4ccccc4)cc3)c2c1 — remaining activity (enzyme activity; inhibitor; radiometric; 0.5 µM): 101%
Cn1cncc1[C@](O)(COc1ccc(C#N)cc1-c1ccc(OC(F)(F)F)cc1)c1ccc(C#N)cc1 — remaining binding (cell-free assay; competition with immobilised ligand; 1 µM): 74%
CC(C)(C)c1nc2c(s1)c1nc(N)ncc1c1ccc(NS(=O)(=O)c3c(F)cccc3F)c(F)c12 — remaining activity (enzyme activity; inhibitor; radiometric; 1 µM): 82%
N#CC1(c2ccccn2)CCN(Cc2cc(C(=O)O)c(=O)n3ccccc23)CC1 — remaining binding (cell-free assay; competition with immobilised ligand; 1 µM): 56%
Cn1cc(-c2cccc(N3CCc4c(sc5c4CC(C)(C)C5)C3=O)c2CO)cc(Nc2ccncn2)c1=O — inhibition (enzyme activity; inhibitor; 1 µM): 2%
CCOC(=O)c1c(C)[nH]c(/C=C2\C(=O)Nc3ccccc32)c1C — remaining activity (enzyme activity; inhibitor; radiometric; 0.5 µM): 83.7%
Nc1ncc(-c2nc(N3CCOCC3)nc(N3CCOCC3)n2)c(C(F)F)n1 — remaining binding (binding; competition with immobilised ligand; 10 µM): 94%
CC(C)(C)c1nc(-c2cccc(NS(=O)(=O)c3c(F)cccc3F)c2F)c(-c2ccnc(N)n2)s1 — remaining activity (enzyme activity; inhibitor; radiometric; 1 µM): 76%
COc1ncccc1-c1cnn2ccc(N3CCN(C(=O)OC(C)C)CC3)nc12 — remaining binding (binding; competition with immobilised ligand; 1 µM): 100%
Cn1cc(-c2cc(F)cc(N3CCn4c(cc5c4CCCC5)C3=O)c2CO)cc(Nc2ccc(N3CCN(C4COC4)CC3)cn2)c1=O — inhibition (enzyme activity; inhibitor; 0.1 µM): -5%
Cc1nn(C)cc1-c1nc2c(N3CCN(Cc4ccc(Cl)cc4)CC3)c(Cl)cnc2[nH]1 — remaining binding (binding; competition with immobilised ligand; 1 µM): 100%
COc1cc(Nc2ncc(F)c(Nc3ccc4c(n3)NC(=O)C(C)(C)O4)n2)cc(OC)c1OC — inhibition (binding; 10 µM): 85%
